Tests used:
Acetylcholinesterase = Acetylcholinesterase (Homo sapiens, UniProt P22303); assay: Inhibition of acetylcholine esterase
Outline: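 Acetylcholinesterase activity measured with acetylthiocholine substrate. Inhibitor at six concentrations in 5-fold steps from a maximum of 100 µM, duplicate measurements averaged. IC50 from variable-slope sigmoidal dose-response fit.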

Cholinesterase = Cholinesterase (Homo sapiens, UniProt P06276); assay: Inhibition of butyrylcholine esterase
[1] = Oral bioavailability in Sprague-Dawley rat at 2.2 mg/kg, po; type: ADME, organism-based; conditions: in vivo
Outline: (§1)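 Rat PK study, one rat per time point. Dosed i.v. and p.o. by gavage in 10% hydroxypropyl cyclodextrin in phosphate buffer pH 7.0; one compound was given in 20% Tween 80 plus 5% glucose in phosphate buffer pH 7.0. Plasma was diluted 1:1 with 10% methanol and centrifuged, then quantified by turbulent-flow chromatography–MS/MS against plasma calibration curves spanning 10-3000 ng/mL.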

[2] = Clearance in Sprague-Dawley rat at 1.1 mg/kg, iv and 2.2 mg/kg, po; type: ADME, organism-based; conditions: in vivo; outline: as §1
Hormone-sensitive lipase = molecular target: T1, Hormone-sensitive lipase (Homo sapiens, UniProt Q05469); assay: Inhibition of recombinant human hormone-sensitive lipase
T1 sequence (Q05469 whole entry): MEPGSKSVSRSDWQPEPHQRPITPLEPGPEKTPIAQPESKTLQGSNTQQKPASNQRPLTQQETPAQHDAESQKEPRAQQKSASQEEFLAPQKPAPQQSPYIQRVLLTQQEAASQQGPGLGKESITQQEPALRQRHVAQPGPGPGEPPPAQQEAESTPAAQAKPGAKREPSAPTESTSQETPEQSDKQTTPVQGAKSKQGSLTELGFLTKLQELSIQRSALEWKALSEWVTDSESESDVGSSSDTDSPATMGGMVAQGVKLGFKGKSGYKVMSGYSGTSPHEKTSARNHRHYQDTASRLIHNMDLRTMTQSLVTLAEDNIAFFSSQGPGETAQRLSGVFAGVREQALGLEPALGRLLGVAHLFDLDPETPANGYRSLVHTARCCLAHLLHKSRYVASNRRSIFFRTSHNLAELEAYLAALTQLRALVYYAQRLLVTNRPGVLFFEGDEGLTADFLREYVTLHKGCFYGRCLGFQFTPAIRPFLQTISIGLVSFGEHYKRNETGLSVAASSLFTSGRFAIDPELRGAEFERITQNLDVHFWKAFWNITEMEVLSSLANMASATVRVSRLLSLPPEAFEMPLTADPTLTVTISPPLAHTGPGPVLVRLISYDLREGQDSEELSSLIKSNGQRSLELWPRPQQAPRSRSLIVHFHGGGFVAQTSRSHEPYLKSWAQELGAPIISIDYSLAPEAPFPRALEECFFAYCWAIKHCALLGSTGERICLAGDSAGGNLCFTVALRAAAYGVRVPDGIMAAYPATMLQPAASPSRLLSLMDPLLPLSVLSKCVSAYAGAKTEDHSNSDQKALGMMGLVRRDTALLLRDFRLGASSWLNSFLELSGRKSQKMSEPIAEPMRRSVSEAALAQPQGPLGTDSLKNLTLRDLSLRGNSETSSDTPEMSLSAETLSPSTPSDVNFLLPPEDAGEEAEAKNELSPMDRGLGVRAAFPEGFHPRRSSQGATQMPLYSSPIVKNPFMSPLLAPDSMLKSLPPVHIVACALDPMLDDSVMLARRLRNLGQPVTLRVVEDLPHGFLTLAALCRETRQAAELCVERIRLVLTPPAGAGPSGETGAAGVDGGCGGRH

[3] = Oral bioavailability in Sprague-Dawley rat at 1 mg/kg, po; type: ADME, organism-based; conditions: in vivo
Outline: (§2)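 Male Sprague-Dawley rats, 12 weeks old, dosed by oral gavage and i.v. in 10% hydroxypropyl cyclodextrin in phosphate buffer pH 7.0, with one rat per time point. Plasma was diluted 1:1 in 10% methanol, centrifuged and quantified by turbulent-flow chromatography–tandem MS against plasma calibration curves (10-3000 ng/mL).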

[4] = Cmax in Sprague-Dawley rat at 0.5 mg/kg, iv and 1 mg/kg, po; type: ADME, organism-based; conditions: in vivo; outline: as §2

Sequence of Cholinesterase (P06276 whole entry): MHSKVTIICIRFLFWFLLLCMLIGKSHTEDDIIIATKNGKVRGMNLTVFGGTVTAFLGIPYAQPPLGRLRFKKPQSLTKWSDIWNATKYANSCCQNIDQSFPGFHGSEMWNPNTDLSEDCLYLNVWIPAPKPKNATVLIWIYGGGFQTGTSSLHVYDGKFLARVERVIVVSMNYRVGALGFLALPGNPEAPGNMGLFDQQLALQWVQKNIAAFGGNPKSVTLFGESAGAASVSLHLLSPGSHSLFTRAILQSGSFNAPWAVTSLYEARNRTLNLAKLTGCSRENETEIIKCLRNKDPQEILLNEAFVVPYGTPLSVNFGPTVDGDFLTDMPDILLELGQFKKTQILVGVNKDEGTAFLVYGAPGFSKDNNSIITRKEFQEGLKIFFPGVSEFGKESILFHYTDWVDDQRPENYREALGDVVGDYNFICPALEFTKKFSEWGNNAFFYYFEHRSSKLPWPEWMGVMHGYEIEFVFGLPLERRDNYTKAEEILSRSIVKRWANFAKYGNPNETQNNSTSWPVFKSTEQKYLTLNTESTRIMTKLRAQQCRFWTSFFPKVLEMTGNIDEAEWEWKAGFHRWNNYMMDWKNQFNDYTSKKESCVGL
Sequence of Acetylcholinesterase (P22303 whole entry): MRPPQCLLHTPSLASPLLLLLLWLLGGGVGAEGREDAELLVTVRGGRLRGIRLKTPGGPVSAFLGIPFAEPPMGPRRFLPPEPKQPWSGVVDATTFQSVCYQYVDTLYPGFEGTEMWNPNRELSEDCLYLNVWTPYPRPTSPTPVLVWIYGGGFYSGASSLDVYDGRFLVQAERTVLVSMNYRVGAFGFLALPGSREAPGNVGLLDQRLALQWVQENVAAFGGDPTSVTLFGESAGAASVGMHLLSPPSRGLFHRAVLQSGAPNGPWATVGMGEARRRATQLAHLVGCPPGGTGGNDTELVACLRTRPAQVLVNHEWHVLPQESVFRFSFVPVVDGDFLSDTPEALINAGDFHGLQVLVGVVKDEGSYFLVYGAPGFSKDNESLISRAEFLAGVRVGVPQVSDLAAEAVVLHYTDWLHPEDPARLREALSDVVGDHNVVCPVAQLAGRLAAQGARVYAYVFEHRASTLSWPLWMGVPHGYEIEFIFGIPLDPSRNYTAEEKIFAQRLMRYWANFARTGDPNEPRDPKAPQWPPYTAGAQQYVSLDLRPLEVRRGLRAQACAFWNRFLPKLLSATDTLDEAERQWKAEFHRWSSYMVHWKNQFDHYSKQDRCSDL

| SMILES | IC50 (Acetylcholinesterase) [µM] | IC50 (Cholinesterase) [µM] | further results |
| --- | --- | --- | --- |
| O=C(Oc1ccc(Oc2ccc(C(F)(F)F)cn2)cc1)N1CCc2ccccc2C1 | > 50 | > 50 |  |
| Cc1ccc(N(C)C(=O)Oc2ccc(Oc3ccc(C(F)(F)F)cn3)cc2)cc1 | > 50 | > 50 |  |
| Cc1cccc(N(C)C(=O)Oc2ccc(Oc3ccc(C(F)(F)F)cn3)cc2)c1 | > 50 | > 50 |  |
| CN(C(=O)Oc1ccc(Oc2ccc(C(F)(F)F)cn2)cc1)c1ccccc1 | > 50 | > 50 | bioavailability [1]: 16%; clearance [2]: 61 mL/min/kg |
| COc1ccccc1N(C)C(=O)Oc1ccc(Oc2ccc(C(F)(F)F)cn2)cc1 | > 50 | > 50 |  |
| CC1CCN(C(=O)Oc2ccc(Oc3ccc(C(F)(F)F)cn3)cc2)CC1 | > 50 | > 50 |  |
| Cc1ccccc1N(C)C(=O)Oc1ccc(Oc2ccc(C(F)(F)F)cn2)cc1 | > 50 | > 50 |  |
| O=C(Oc1ccc(Oc2ccc(C(F)(F)F)cn2)cc1)N1CCCCC1 | > 50 | 8.2 |  |
| CN(C(=O)Oc1ccc(Oc2ccc(C(F)(F)F)cn2)cc1)c1ccccc1Cl | > 50 | > 50 |  |
| CN(C)C(=O)Oc1ccc(Oc2ncc(Cl)cc2Cl)cc1 | > 50 | > 50 | IC50 (Hormone-sensitive lipase): > 50 µM |
| O=C(Oc1ccc(Oc2ccc(C(F)(F)F)cn2)cc1)N1CCOCC1 | > 50 | > 50 | bioavailability [3]: 12%; Cmax [4]: 21 ng/mL |
| O=C(Oc1ccc(Oc2ccc(C(F)(F)F)cn2)cc1)N1CCC(Cc2ccccc2)CC1 |  | > 50 |  |
| O=C(Oc1ccc(Oc2ccc(C(F)(F)F)cn2)cc1)N1CCc2ccccc21 | > 50 | > 50 | IC50 (Hormone-sensitive lipase): > 3 µM |
| O=C(Oc1ccc(Oc2ccc(C(F)(F)F)cn2)cc1)N1CCCc2ccc(C(F)(F)F)cc21 | > 50 | > 50 | IC50 (Hormone-sensitive lipase): > 5 µM |
| CCCCNC(=O)Oc1ccc(Oc2ncc(Cl)cc2Cl)cc1 | > 50 | 19 |  |
| CN(C(=O)Oc1ccc(Oc2ccc(Cl)cn2)cc1)c1ccccc1 | > 50 | > 50 |  |
| CN(C(=O)Oc1ccc(Oc2c(Cl)cncc2Cl)cc1)c1ccccc1 | > 50 | > 50 |  |
| CN(C(=O)Oc1ccc(Oc2ccc(C(F)(F)F)cn2)cc1)c1ccc(Cl)cc1 | > 50 | > 50 |  |
| O=C(Oc1ccc(Oc2ncc(Cl)cc2Cl)cc1)N1CCCC1 | > 50 | > 50 |  |

| SMILES | IC50 (Acetylcholinesterase) [µM] | IC50 (Cholinesterase) [µM] | further results |
| --- | --- | --- | --- |
| CN(C(=O)Oc1ccc(Oc2ccc(C(F)(F)F)cn2)cc1)C(C)(C)C | > 50 | > 50 | IC50 (Hormone-sensitive lipase): > 5 µM |
| O=C(Oc1ccc(Oc2ncc(Cl)cc2Cl)cc1)N1CCOCC1 | > 50 | > 50 |  |
| CC1CCCN(C(=O)Oc2ccc(Oc3ccc(C(F)(F)F)cn3)cc2)C1 (stereo not drawn) | > 50 | > 50 |  |
| O=C(Oc1ccc(Oc2ccc(C(F)(F)F)cn2)cc1)N1CCCC1 | > 50 | > 50 |  |
| O=C(c1ccccc1)C1CCN(C(=O)Oc2ccc(Oc3ccc(C(F)(F)F)cn3)cc2)CC1 |  | > 50 |  |
| CC(C)N(C)C(=O)Oc1ccc(Oc2ccc(C(F)(F)F)cn2)cc1 | > 50 | > 50 | IC50 (Hormone-sensitive lipase): > 5 µM |
| COc1ccc(N(C)C(=O)Oc2ccc(Oc3ccc(C(F)(F)F)cn3)cc2)cc1 | > 50 | > 50 |  |
| O=C(Oc1ccc(Oc2ccc(C(F)(F)F)cn2)cc1)N1Cc2ccccc2C1 | > 50 | > 50 |  |
| CN(C(=O)Oc1ccc(Oc2ncc(C(F)(F)F)cc2Cl)cc1)c1ccccc1 | > 50 | > 50 |  |
| CC1CN(C(=O)Oc2ccc(Oc3ccc(C(F)(F)F)cn3)cc2)CC(C)O1 (stereo not drawn) | > 50 | > 50 |  |
| CN(C(=O)Oc1ccc(Nc2ccc(C(F)(F)F)cn2)cc1)c1ccccc1 | > 50 | > 50 |  |
| CN(C(=O)Oc1ccc(Oc2ncc(Cl)cc2Cl)cc1)c1ccccc1 | > 50 | > 50 |  |
| CN(Cc1ccccc1)C(=O)Oc1ccc(Oc2ccc(C(F)(F)F)cn2)cc1 | > 50 | > 50 |  |
| CCN(C(=O)Oc1ccc(Oc2ccc(C(F)(F)F)cn2)cc1)c1ccccc1 |  |  | IC50 (Hormone-sensitive lipase): > 5 µM |
| CN(C(=O)Oc1ccc(Oc2ccc(C(F)(F)F)cn2)cc1)c1cccc(Cl)c1 | > 50 | > 50 |  |
| CN(C(=O)Oc1ccc(Oc2ccc(C(F)(F)F)cn2)cc1)C1CCCCC1 | > 50 | > 50 | IC50 (Hormone-sensitive lipase): > 5 µM |
| CC1CCCCN1C(=O)Oc1ccc(Oc2ccc(C(F)(F)F)cn2)cc1 (stereo not drawn) | > 50 | > 50 | IC50 (Hormone-sensitive lipase): > 5 µM |
| CN(C(=O)Oc1ccc(Oc2ccccc2)cc1)c1ccccc1 | > 50 | > 50 | IC50 (Hormone-sensitive lipase): > 5 µM |

— ChEMBL document CHEMBL1137574, “Synthesis and structure-activity relationship for a novel class of potent and selective carbamate-based inhibitors of hormone selective lipase with acute in vivo antilipolytic effects” (J Med Chem, 2007)
